Columns and labels:
[1] = Stability in rat liver microsomes assessed as maximum bioavailability; assay type: ADME, Microsome; conditions: read-out: Fmax
[2] = Dose normalized Cmax in Beagle dog at 0.2 mg/kg, po; assay type: ADME, organism-based, Canis lupus familiaris; conditions: in vivo
[3] = Clearance in monkey hepatocytes; assay type: ADME, cell-based, Macaca mulatta, Hepatocyte; conditions: rhesus monkey
[4] = Clearance in rat hepatocytes; assay type: ADME, cell-based, Hepatocyte
[5] = Volume of distribution at steady state in Wistar rat at 0.3 mg/kg, iv; assay type: ADME, organism-based; conditions: in vivo
Method in brief: (§1)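 Single intravenous dose: 0.3 mg kg⁻¹ in male Wistar rats; 0.1 mg kg⁻¹ in female Beagle dogs. Plasma pharmacokinetics gave steady-state volume of distribution.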

[6] = Stability in monkey hepatocytes assessed as maximum bioavailability; assay type: ADME, Macaca mulatta, Hepatocyte; conditions: rhesus monkey, read-out: Fmax
[7] = Stability in rat hepatocytes assessed as maximum bioavailability; assay type: ADME, Hepatocyte; conditions: read-out: Fmax
[8] = Stability in monkey liver microsomes assessed as maximum bioavailability; assay type: ADME, Macaca mulatta, Microsome; conditions: rhesus monkey, read-out: Fmax
[9] = Clearance in dog hepatocytes; assay type: ADME, cell-based, Canis lupus familiaris, Hepatocyte
[10] = Stability in human liver microsomes assessed as maximum bioavailability; assay type: ADME, Microsome; conditions: read-out: Fmax
[11] = Stability in dog liver microsomes assessed as maximum bioavailability; assay type: ADME, Canis lupus familiaris, Microsome; conditions: read-out: Fmax
[12] = Clearance in monkey liver microsomes; assay type: ADME, Macaca mulatta, Microsome; conditions: rhesus monkey
[13] = Volume of distribution at steady state in Beagle dog at 0.1 mg/kg, iv; assay type: ADME, organism-based, Canis lupus familiaris; conditions: in vivo; method in brief: as §1
[14] = biological target: T1, Solute carrier family 2, facilitated glucose transporter member 4 (Homo sapiens, UniProt P14672); assay: Inhibition of human GLUT4 expressed in CHO cells assessed as reduction in glucose uptake by measuring decrease in ATP production preincubated for 20 mins followed by glucose addition and measured after 15 mins in presence of oxidative phosphorylation inhibitor rotenone by CellTiter-Glo Luminescent Cell Viability Assay; assay type: cell-based
T1 sequence (P14672 whole entry): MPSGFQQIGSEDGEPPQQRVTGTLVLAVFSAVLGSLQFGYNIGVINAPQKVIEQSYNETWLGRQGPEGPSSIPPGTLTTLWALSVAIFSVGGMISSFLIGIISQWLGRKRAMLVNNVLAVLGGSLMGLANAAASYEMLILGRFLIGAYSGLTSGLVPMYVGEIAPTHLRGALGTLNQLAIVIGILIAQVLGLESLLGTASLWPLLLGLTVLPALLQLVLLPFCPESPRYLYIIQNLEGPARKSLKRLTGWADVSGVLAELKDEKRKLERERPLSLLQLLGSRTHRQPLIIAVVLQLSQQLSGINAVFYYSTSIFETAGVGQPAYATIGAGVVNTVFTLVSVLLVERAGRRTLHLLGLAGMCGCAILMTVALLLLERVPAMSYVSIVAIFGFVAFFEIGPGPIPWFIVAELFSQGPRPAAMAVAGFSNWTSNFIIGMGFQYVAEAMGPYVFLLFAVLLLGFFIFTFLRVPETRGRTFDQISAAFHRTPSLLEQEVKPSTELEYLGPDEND

[15] = Stability in dog liver microsomes; assay type: ADME, Canis lupus familiaris, Microsome
[16] = Stability in human hepatocytes assessed as maximum bioavailability; assay type: ADME, Hepatocyte; conditions: read-out: Fmax
[17] = Stability in mouse liver microsomes assessed as maximum bioavailability; assay type: ADME, Microsome; conditions: read-out: Fmax
[18] = Stability in dog hepatocytes assessed as maximum bioavailability; assay type: ADME, Canis lupus familiaris, Hepatocyte; conditions: read-out: Fmax
[19] = Clearance in human liver microsomes; assay type: ADME, Microsome
[20] = Clearance in human hepatocytes; assay type: ADME, cell-based, Hepatocyte
[21] = biological target: T2, Solute carrier family 2, facilitated glucose transporter member 3 (Homo sapiens, UniProt P11169); assay: Inhibition of human GLUT3 expressed in human GLUT1-/- DLD-1 cells assessed as reduction in glucose uptake by measuring decrease in ATP production incubated for 15 mins in presence of oxidative phosphorylation inhibitor rotenone by CellTiter-Glo Luminescent Cell Viability Assay; assay type: cell-based
T2 sequence (P11169 whole entry): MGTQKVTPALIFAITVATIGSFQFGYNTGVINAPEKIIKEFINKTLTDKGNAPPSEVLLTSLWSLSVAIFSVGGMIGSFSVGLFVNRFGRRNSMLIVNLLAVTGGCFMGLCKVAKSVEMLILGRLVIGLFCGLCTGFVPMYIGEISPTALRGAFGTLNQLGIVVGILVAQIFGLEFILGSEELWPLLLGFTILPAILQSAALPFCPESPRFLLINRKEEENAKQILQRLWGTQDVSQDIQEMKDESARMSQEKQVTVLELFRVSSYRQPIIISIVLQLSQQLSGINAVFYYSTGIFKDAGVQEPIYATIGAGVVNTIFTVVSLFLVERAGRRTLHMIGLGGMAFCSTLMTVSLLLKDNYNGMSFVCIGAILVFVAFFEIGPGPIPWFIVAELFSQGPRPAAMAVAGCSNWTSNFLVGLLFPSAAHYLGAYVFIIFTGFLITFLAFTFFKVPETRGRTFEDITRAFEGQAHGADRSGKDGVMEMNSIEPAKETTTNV

[22] = Clearance in mouse liver microsomes; assay type: ADME, Microsome
[23] = biological target: T3, Solute carrier family 2, facilitated glucose transporter member 1 (Homo sapiens, UniProt P11166); assay: Inhibition of human GLUT1 expressed in human DLD-1 cells assessed as reduction in glucose uptake by measuring decrease in ATP production incubated for 15 mins in presence of oxidative phosphorylation inhibitor rotenone by CellTiter-Glo Luminescent Cell Viability Assay; assay type: cell-based
T3 sequence (P11166 whole entry): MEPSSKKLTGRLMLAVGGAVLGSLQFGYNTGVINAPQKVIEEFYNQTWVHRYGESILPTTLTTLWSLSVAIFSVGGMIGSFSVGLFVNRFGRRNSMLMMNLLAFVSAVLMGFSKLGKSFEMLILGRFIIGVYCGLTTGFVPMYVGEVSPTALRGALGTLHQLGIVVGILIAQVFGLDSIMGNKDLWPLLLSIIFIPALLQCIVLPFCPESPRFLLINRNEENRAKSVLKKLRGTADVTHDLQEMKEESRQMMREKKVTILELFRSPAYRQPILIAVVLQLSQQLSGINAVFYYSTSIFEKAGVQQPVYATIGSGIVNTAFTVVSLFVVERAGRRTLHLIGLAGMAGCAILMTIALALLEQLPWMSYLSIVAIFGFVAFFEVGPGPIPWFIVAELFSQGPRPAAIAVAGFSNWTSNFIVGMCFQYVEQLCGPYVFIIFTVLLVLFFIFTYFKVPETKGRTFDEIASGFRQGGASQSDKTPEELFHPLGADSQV

[24] = biological target: T4, Solute carrier family 2, facilitated glucose transporter member 2 (Homo sapiens, UniProt P11168); assay: Inhibition of human GLUT2 expressed in CHO cells assessed as reduction in fructose uptake by measuring decrease in ATP production incubated for 15 mins in presence of oxidative phosphorylation inhibitor rotenone by CellTiter-Glo Luminescent Cell Viability Assay; assay type: cell-based
T4 sequence (P11168 whole entry): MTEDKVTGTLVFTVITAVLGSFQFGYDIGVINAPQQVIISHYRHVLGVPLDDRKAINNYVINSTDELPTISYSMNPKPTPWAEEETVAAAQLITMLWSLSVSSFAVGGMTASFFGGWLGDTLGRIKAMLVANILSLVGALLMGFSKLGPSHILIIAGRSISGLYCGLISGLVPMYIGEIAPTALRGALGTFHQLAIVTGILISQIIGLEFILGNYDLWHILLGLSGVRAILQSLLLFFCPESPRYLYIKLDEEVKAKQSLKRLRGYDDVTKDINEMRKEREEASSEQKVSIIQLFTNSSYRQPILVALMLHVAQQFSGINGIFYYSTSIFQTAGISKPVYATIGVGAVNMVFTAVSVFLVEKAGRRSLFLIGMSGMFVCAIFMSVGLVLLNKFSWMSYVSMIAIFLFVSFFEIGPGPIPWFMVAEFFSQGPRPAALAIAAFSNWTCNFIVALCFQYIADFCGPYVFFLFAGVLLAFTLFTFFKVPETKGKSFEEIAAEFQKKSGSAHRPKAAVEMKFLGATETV

[25] = Efflux ratio of apparent permeability across basolateral to apical side over apical to basolateral side in human Caco-2 cells at 2 uM measured after 2 hrs; assay type: ADME, cell-based; conditions: caco-2, 2 h
Method in brief: (§2)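 Bidirectional Caco-2 transport at 2 μm over 2 h, apical→basolateral and basolateral→apical. Apparent permeability (P_app) is taken from compound transport. Efflux ratio is P_app B→A divided by P_app A→B.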

[26] = Clearance in dog liver microsomes; assay type: ADME, Canis lupus familiaris, Microsome
[27] = Apparent permeability across apical to basolateral side in human Caco-2 cells at 2 uM measured after 2 hrs; assay type: ADME, cell-based; conditions: caco-2, 2 h; method in brief: as §2
[28] = Clearance in rat liver microsomes; assay type: ADME, Microsome

## Cc1c(NC(=O)c2cc(C(N)=O)nc3cc(F)ccc23)c(C(F)(F)F)nn1Cc1ccc(C#N)cc1 [BAY-876]
[1]
  Fh: 74%
[2]
  Cmax/dose: 0.93 kg/L
[3]
  CLH: 1.4 L/h/kg
[4]
  CLhep predicted: 7.67 mL/min/kg
[5]
  Vdss: 0.79 L/kg
[6]
  Fh: 46%
[7]
  Fh: 89%
[8]
  Fh: 70%
[9]
  CLH: 0.2 L/h/kg
[10]
  Fh: 76%
[11]
  Fh: 100%
[12]
  CLH: 0.76 L/h/kg
[13]
  Vdss: 1 L/kg
[14]
  IC50: 290 nM
[15]
  Stability: Stable
[16]
  Fh: 72%
[17]
  Fh: 94%
[18]
  Fh: 90%
[19]
  CLhep predicted: 5.33 mL/min/kg
[20]
  CLH: 0.37 L/h/kg

## Cc1c(NC(=O)c2cc(C(N)=O)nc3ccccc23)c(C(F)(F)F)nn1Cc1ccc(C#N)cc1
[4]
  CLhep predicted: 30 mL/min/kg
[9]
  CLH: 0.11 L/h/kg
[10]
  Fh: 84%
[11]
  Fh: 97%
[21]
  IC50: 580 nM
[14]
  IC50: 170 nM
[22]
  CLhep predicted: 23.3 mL/min/kg
[17]
  Fh: 74%
[23]
  IC50: 6 nM
[18]
  Fh: 95%
[19]
  CLhep predicted: 3.5 mL/min/kg
[24]
  IC50: 69 µM
[25]
  Ratio: 3.7
[26]
  CLH: 0.06 L/h/kg

## Cc1c(NC(=O)c2cc(C(F)(F)F)nc3ccc(Br)cc23)c(C(F)(F)F)nn1Cc1ccc(F)cc1
[4]
  CLhep predicted: 43.3 mL/min/kg
[27]
  Papp: 3.5 nm/s
[22]
  CLhep predicted: 36.7 mL/min/kg
[17]
  Fh: 59%

## Cc1c(NC(=O)c2cc(C(N)=O)nc3cc(F)ccc23)c(C(F)(F)F)nn1Cc1ccc(C#N)cn1
[1]
  Fh: 91%
[3]
  CLH: 0.32 L/h/kg
[4]
  CLhep predicted: 0.667 mL/min/kg
[6]
  Fh: 88%
[7]
  Fh: 99%
[8]
  Fh: 84%
[9]
  CLH: 0.001 L/h/kg
[10]
  Fh: 86%
[11]
  Fh: 100%
[12]
  CLH: 0.4 L/h/kg
[27]
  Papp: 16 nm/s
[28]
  CLH: 0.37 L/h/kg
[14]
  IC50: 620 nM
[16]
  Fh: 98%
[22]
  CLhep predicted: 6 mL/min/kg
[17]
  Fh: 93%
[23]
  IC50: 4 nM
[18]
  Fh: 100%
[19]
  CLhep predicted: 3.17 mL/min/kg
[20]
  CLH: 0.03 L/h/kg
[26]
  CLH: 0.001 L/h/kg

— ChEMBL document CHEMBL5653626 (ChemMedChem, 2016)
